Read-outs that look alike come from different tables or passages of the source.
Assays:
[1] = Physicochemical properties; details: Experimental data
[2] = Blood-to-plasma partition ratio; assay type: in vitro ADME
[3] = Unbound fraction in plasma; assay type: in vitro ADME
[4] = PBPK model input parameters predicted, optimized or estimated in Simcyp; parameters: species or system human
CYP2C8 = molecular target: T1, CYP2C8 (Homo sapiens, UniProt P10632); test: In vitro competitive and time-dependent inhibition of CYP2C8; assay type: in vitro ADME
T1 sequence (P10632 1-490): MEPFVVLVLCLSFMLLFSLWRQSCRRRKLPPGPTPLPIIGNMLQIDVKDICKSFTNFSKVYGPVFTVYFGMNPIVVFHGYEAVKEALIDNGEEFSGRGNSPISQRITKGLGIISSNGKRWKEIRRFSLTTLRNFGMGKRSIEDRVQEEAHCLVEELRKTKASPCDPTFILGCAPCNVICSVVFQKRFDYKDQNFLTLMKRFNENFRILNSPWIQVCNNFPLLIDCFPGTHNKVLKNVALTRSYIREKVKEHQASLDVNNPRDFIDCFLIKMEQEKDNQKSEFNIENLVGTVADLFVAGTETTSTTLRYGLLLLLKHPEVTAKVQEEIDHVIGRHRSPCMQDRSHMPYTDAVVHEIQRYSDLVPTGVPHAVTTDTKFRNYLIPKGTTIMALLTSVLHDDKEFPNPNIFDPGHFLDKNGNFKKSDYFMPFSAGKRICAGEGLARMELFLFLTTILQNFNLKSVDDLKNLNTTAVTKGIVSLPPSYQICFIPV

CYP2C9 = CYP2C9 (Homo sapiens, UniProt P11712); test: In vitro competitive inhibition of CYP2C9; assay type: in vitro ADME
CYP2C9, sequence (P11712 whole entry): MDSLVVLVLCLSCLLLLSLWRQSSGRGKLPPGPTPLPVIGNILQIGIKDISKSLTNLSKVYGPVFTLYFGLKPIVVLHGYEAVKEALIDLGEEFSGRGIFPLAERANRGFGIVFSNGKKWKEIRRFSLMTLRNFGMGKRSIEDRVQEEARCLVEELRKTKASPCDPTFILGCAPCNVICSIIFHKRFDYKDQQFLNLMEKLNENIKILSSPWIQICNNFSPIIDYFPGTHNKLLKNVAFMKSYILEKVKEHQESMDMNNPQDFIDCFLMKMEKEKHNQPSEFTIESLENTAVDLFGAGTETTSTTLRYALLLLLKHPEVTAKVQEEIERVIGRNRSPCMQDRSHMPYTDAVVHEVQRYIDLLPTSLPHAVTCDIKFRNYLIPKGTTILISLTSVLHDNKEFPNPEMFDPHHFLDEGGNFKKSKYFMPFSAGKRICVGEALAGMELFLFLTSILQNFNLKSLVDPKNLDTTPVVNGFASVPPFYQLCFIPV

CYP3A4 [5] = molecular target: CYP3A4 (Homo sapiens, UniProt P08684); test: biochemical; assay type: in vitro ADME
CYP3A4 (Homo sapiens, UniProt P08684), sequence (P08684 whole entry): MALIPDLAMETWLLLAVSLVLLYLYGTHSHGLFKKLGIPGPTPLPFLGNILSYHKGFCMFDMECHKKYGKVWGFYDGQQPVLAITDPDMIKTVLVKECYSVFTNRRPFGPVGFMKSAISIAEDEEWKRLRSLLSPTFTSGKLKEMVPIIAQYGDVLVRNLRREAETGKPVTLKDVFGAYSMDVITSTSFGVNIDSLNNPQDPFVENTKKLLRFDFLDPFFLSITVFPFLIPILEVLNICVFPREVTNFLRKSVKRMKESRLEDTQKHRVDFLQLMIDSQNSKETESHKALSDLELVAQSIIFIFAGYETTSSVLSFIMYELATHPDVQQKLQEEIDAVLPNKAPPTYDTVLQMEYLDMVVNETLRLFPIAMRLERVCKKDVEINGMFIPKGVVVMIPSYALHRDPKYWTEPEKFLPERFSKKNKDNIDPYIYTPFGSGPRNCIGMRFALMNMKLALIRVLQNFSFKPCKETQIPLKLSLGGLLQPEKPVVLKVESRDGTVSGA

human hepatocytes = test: Metabolite profiling of 14C-acalabrutinib in human hepatocytes; assay type: in vitro ADME; details: 20 μM 14C-acalabrutinib
Method in brief: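 14C-labelled test compound at 20 μM was incubated with human hepatocytes from two male donors for qualitative metabolite profiling. Metabolism was apportioned between glutathione and CYP-mediated pathways, and the CYP3A share of CYP metabolite formation was estimated.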

P-gp [6] = molecular target: T2, P-gp (Homo sapiens, UniProt P08183); test: Efflux in MDCKII-MDR1 cells; assay type: in vitro ADME; details: dog, MDCK-MDR1
T2 sequence (P08183 whole entry): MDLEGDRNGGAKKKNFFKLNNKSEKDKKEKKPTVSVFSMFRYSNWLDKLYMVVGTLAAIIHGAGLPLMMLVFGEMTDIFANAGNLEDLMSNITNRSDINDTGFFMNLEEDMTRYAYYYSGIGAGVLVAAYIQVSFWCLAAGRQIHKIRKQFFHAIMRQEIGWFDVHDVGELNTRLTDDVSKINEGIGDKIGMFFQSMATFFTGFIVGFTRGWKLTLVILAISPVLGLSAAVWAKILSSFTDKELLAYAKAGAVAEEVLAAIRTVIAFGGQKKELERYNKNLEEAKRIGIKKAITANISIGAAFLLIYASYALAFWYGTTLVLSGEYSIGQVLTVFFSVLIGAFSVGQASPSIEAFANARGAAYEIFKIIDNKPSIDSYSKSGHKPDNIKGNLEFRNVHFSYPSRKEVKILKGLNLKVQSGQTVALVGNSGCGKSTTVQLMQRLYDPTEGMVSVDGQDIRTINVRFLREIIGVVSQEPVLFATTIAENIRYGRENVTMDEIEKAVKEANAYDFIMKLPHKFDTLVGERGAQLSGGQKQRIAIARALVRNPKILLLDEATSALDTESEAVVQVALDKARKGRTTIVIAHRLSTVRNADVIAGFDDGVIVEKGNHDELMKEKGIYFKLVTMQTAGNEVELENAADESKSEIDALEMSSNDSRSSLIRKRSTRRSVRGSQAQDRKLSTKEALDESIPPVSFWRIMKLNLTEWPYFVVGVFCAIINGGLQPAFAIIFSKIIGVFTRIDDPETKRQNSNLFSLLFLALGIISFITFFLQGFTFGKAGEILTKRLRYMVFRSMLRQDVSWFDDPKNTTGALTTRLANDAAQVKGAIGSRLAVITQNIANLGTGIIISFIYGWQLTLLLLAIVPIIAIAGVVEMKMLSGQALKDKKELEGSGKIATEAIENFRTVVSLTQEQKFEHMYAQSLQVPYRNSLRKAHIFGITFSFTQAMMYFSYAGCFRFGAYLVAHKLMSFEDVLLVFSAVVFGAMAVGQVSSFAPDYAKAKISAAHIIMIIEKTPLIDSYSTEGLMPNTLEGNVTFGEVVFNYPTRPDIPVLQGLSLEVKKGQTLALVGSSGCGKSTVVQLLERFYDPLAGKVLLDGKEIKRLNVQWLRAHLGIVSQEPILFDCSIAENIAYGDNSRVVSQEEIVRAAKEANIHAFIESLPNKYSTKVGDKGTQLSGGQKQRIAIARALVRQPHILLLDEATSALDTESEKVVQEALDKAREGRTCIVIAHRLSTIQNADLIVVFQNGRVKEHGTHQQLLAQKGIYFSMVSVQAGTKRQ

P-gp [7] = molecular target: T2, P-gp; test: In vitro P-gp inhibition; assay type: in vitro ADME
CYP1A2 = test: In vitro CYP induction, CYP1A2 marker substrate; assay type: in vitro ADME; details: any concentration evaluated
CYP2B6 = test: In vitro CYP induction, CYP2B6 marker substrate; assay type: in vitro ADME; details: any concentration evaluated
CYP3A4 [8] = assay type: in vitro ADME; details: any concentration evaluated
[9] = Clinical pharmacokinetics of acalabrutinib and ACP-5862; assay type: in vivo, human; details: ACE-HV-001, oral
Method in brief: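 Healthy subjects in a phase I dose-escalation study (ACE-HV-001) received single oral acalabrutinib doses of 25, 50, 75 or 100 mg (cohorts 3–6). In vivo total clearance was taken from this study's plasma concentration–time data.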

[10] = cited from earlier work
[11] = clinical DDI study with rifampicin; cited from earlier work
[12] = cited from earlier work; remark: listed apart in the source
[13] = tested on: patients with relapsed CLL; details: median follow-up 14.3 months; cited from earlier work
[14] = tested on: patients with relapsed/refractory mantle cell lymphoma; details: median follow-up 15.2 months; cited from earlier work
CYP3A4 [15] = test: Clearance of ACP-5862 in human liver microsomes; assay type: in vitro ADME; details: assigned to CYP3A4
CYP2C19 = CYP2C19 (Homo sapiens, UniProt P33261); test: In vitro competitive inhibition of CYP2C19; assay type: in vitro ADME; details: read-out: CYP2C19 Ki; reversible inhibition
CYP2C19, sequence (P33261 whole entry): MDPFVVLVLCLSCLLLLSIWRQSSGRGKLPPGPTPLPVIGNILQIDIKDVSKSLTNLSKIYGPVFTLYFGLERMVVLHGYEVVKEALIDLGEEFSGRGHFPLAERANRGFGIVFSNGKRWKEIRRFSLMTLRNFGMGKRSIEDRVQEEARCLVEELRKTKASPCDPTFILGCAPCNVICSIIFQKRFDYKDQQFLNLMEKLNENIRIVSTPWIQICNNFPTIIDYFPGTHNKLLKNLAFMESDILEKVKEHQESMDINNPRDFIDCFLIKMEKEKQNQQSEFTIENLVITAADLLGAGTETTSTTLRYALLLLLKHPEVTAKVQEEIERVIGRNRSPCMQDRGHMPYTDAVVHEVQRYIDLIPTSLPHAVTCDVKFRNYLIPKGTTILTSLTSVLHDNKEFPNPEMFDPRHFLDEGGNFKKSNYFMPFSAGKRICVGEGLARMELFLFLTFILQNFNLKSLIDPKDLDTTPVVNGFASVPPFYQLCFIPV

BTK = details: cited from earlier work
[16] = with strong CYP3A inhibitor clarithromycin; cited from earlier work

CC#CC(=O)N1CCC[C@H]1c1nc(-c2ccc(C(=O)Nc3ccccn3)cc2)c2c(N)nccn12 [Acalabrutinib]
Compound type [1]: Diprotic base | pKa ([1]; pKa (first value)): 3.54 | blood plasma ratio ([2]; blood): 0.787 | fraction unbound ([3]; plasma): 0.026 | CYP3A4 CLint ([4]; Retrograde model, total CYP3A4 clearance): 9.63 µL/min/pmol | microsomal CLint ([4]; human, liver microsomes): 290 µL/min/mg | CYP3A4 CLint ([4]; the rest to other metabolites): 8.14 µL/min/pmol | Ki (CYP2C8): 20.6 µM | Ki (CYP2C9): 11.3 µM | Ki (CYP3A4 [5]; CYP3A4 Ki, reversible inhibition): 23.9 µM | kinact (CYP3A4 [5]; human): 0.000308 s⁻¹ | share of CYP3A in the formation of CYP metabolites (human hepatocytes): ~ 90% | relative contribution of CYP-mediated metabolic pathway (human hepatocytes; two male donors): 79% | relative contribution of glutathione metabolic pathway (human hepatocytes; two male donors): 21% | efflux ratio at 1 μM (P-gp [6]): 42 | P-gp inhibition (P-gp [7]): not a P‐gp inhibitor | induction of metabolism of CYP1A2 marker substrate (CYP1A2): did not cause significant induction | induction of metabolism of CYP2B6 marker substrate (CYP2B6): did not cause significant induction | induction of metabolism of CYP3A4 marker substrate (CYP3A4 [8]): did not cause significant induction | in vivo total clearance [9]: 169 L/h | CLR (renal clearance) ([10]; clinical study ACE-HV-009): 1.33 L/h | absolute oral bioavailability ([10]; healthy subjects): 25% | oral half-life ([10]; healthy subjects): about 1.57 hours | accumulation after multiple doses ([10]; patients): no accumulation | acalabrutinib AUC with rifampicin, reduced to % of control [11]: ~ 20% | unchanged acalabrutinib, share of excreted dose ([12]; human mass-balance study): 1.2% | overall response rate [13]: 95% | investigator-assessed overall response rate [14]: 81%

CC#CC(=O)NCCCC(=O)c1nc(-c2ccc(C(=O)Nc3ccccn3)cc2)c2c(N)nccn12 [ACP‐5862]
Compound type [1]: Diprotic base | logP [1]: 2.72 | pKa (first value) [1]: 3.41 | pKa (second value) [1]: 4.49 | B/P ratio (blood-to-plasma ratio) ([2]; Experimental data): 0.65 | fu,plasma (unbound fraction in plasma) ([3]; Experimental data): 0.013 | Clint in vitro HLM, CYP3A4 (CYP3A4 [15]): 23.6 µL/min/mg | Ki (CYP2C8; read-out: CYP2C8 KI, time-dependent inhibition): 4 µM | CYP2C8 kinact (CYP2C8; time-dependent inhibition): 0.72 h⁻¹ | Ki (CYP2C9; read-out: CYP2C9 Ki, reversible inhibition): 3.35 µM | Ki (CYP2C19): 8.5 µM | potency for BTK inactivation relative to parent acalabrutinib (BTK): ~ 50% | CLR (renal clearance) ([10]; ACP-5862, reported in ACE-HV-009): 0.3 L/h | half-life ([10]; ACP-5862 after single oral dose of 100 mg acalabrutinib): 6.9 h | ACP-5862-related metabolites, share of total dose ([12]; human mass balance study): 10%

CCN1CCN(Cc2ccc(Nc3ncc(F)c(-c4cc(F)c5nc(C)n(C(C)C)c5c4)n3)nc2)CC1 [abemaciclib]
increase in exposure [16]: 3.4 fold

— paper PMC6656940 (CPT: Pharmacometrics & Systems Pharmacology, 2019)
